Consider 13 molecules from ChEMBL document CHEMBL1926638, “Anti-cancer activity of 5-O-alkyl 1,4-imino-1,4-dideoxyribitols” (Bioorg Med Chem, 2011).

The source made the active and inactive calls. No cut-off for these calls is given here.

Data set [1] relates to SK-BR-3. Briefly: Cytotoxicity against human SKBR3 cells after 72 hrs by MTS assay. Format: functional, cell-based. Summed up: (§1)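 SKBR3 (HER2+ breast cancer) cells exposed to compound for 72 h; number of metabolically active cells read by MTS tetrazolium reduction. Values are means of duplicate wells.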
Data set [2] relates to SK-BR-3. Briefly: Cytotoxicity against human SKBR3 cells assessed as cell viability 1 to 400 uM after 72 hrs by MTS assay. Format: functional, cell-based. Put shortly:
as §1

The subject of a further data set is Canavalia ensiformis. Briefly: Inhibition of jack beans alpha-mannosidase.
Data set [3] deals with Jurkat. Description: Induction of apoptosis in human Jurkat cells assessed as cell death at 10 uM after 24 hrs by annexin V-7AAD double staining based flow cytometric analysis. Type of data set: functional. Summed up:
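Jurkat T-ALL cells exposed to 10 µM for 24 h (time-course series). Apoptosis quantified by annexin V and 7-AAD staining with flow cytometry. Early apoptotic = annexin V+/7AAD−, late apoptotic = annexin V+/7AAD+. Viability monitored in parallel by trypan blue exclusion. Values given as percent cell death.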

For data set [4], the system named is Jurkat. Description: Cytotoxicity against human Jurkat cells by trypan blue assay. Type of data set: functional, cell-based. Put shortly:
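JURKAT cells exposed to compound; viability monitored by Trypan blue exclusion.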

The next data set concerns PBMC. Briefly: Induction of apoptosis in PBMC at 10 uM after 24 hrs by annexin-V and 7AAD double staining based flow cytometric analysis. Format: cell-based.
In data set [5] the test system is Jurkat. Description: Induction of apoptosis in human Jurkat cells assessed as cell death at 10 uM by annexin V-7AAD double staining based flow cytometric analysis. Type of data set: functional. The settings on record: TDE = time-dependent effect. Put shortly: (§2)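 JURKAT cells treated with compound. Apoptosis quantified by annexin-V/7-AAD staining and flow cytometry: early apoptotic = annexin V+7AAD−, late = annexin V+7AAD+. At 10 µM, a time course of cell death was also run.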

For data set [6], the system named is SK-BR-3. Briefly: Cytotoxicity against human SKBR3 cells assessed as cell death at 6.25 uM after 72 hrs by MTS assay. Format: functional, cell-based.
Data set [7] relates to Jurkat. Description: Induction of apoptosis in human Jurkat cells assessed as late apoptotic cells at 10 uM after 24 hrs by annexin V-7AAD double staining based flow cytometric analysis. Format: functional. Summed up:
as §2

Data set [8] concerns Jurkat. Briefly: Induction of apoptosis in human Jurkat cells assessed as early apoptotic cells at 10 uM after 24 hrs by annexin V based flow cytometric analysis. Type of data set: functional. Summed up: as §2
The nature of data set [9]: Induction of apoptosis in human CD34-positive and CD38-deficient hematopoietic progenitor cells assessed as cell death at 10 uM after 24 hrs by annexin V-7AAD double staining based flow cytometric analysis.
Data set [10] is described as follows: Induction of apoptosis in human CD34-positive and CD38-deficient hematopoietic progenitor cells assessed as late apoptotic cells at 10 uM after 24 hrs by annexin V-7AAD double staining based flow cytometric analysis.
Data set [11] in a line: Induction of apoptosis in human CD34-positive and CD38-deficient hematopoietic progenitor cells assessed as early apoptotic cells at 10 uM after 24 hrs by annexin V based flow cytometric analysis.
Data set [12] deals with SK-BR-3. Briefly: Cell cycle arrest in human SKBR3 cells assessed as accumulation in G0/G1 phase after 24 hrs by FITC-conjugated annexin-V propidium iodide based flow cytometric analysis. Format: functional. Put shortly:
(§3)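 SKBR3 cells treated with compound, then cell-cycle distribution examined (G0/G1 and S fractions); at higher concentrations DNA fragmentation and hypodiploid nuclei scored. Described as preliminary assays.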

Data set [13] relates to SK-BR-3. Briefly: Cell cycle arrest in human SKBR3 cells assessed as reduction in S phase after 24 hrs by FITC-conjugated annexin-V propidium iodide based flow cytometric analysis. Type of data set: functional. Put shortly:
as §3

Data set [14] relates to SK-BR-3. Description: Induction of apoptosis in human SKBR3 cells assessed as DNA fragmentation after 24 hrs by annexin-V propidium iodide based flow cytometric analysis. Type of data set: functional, cell-based. Put shortly:
as §3

For data set [15], the system named is SK-BR-3. Briefly: Induction of apoptosis in human SKBR3 cells assessed as hypodiploid cell nuclei appearance after 24 hrs by annexin-V propidium iodide based flow cytometric analysis. Type of data set: functional. Put shortly: as §3
The subject of data set [16] is SK-BR-3. Description: Cytotoxicity in human SKBR3 cells assessed as increase in intracellular vacuolization after 6 to 12 hrs. Format: functional, cell-based.
Data set [17] in a line: Cytotoxicity against mouse BA/F3 cells expressing tyrosine kinase at <10 uM after 48 hrs by resazurin reduction assay. Type of data set: cell-based. The settings on record: baf3, 48 h. Summed up:
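15 Ba/F3 models, each proliferating through engineered expression of a specific tyrosine kinase. Compound incubated 48 h at concentrations below 10 µM, read by resazurin reduction. 9-point IC50 curves in three independent experiments.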

Data set [18] deals with Jurkat. Briefly: Induction of apoptosis in human Jurkat cells assessed as cell death at 100 uM after 24 hrs by annexin V-7AAD double staining based flow cytometric analysis. Format: functional. Put shortly: as §2

`CCCCCCCCCCOC[C@H]1NC[C@H](O)[C@@H]1O`: the outcome with SK-BR-3 [1] and in the data set on SK-BR-3 [2] was Active. Besides, the Inhibition activity result in the data set on Canavalia ensiformis was “inactive”.

Turning to `CCCCCCCOC[C@H]1NC[C@H](O)[C@@H]1O`, the outcome with SK-BR-3 [2] was inactive. The Inhibition activity entry with Canavalia ensiformis was “inactive”.

Consider `OC[C@H]1NC[C@H](O)[C@@H]1O` [IMINORIBITOL], for which the outcome in the data set on SK-BR-3 [2], with Jurkat [3] and in the data set on Jurkat [4] was inactive. Besides, the Activity result in the data set on PBMC was “Non-toxic”.

On to `O[C@H]1[C@@H](O)CN[C@@H]1COCc1ccccc1`, for which, in the data set with SK-BR-3 [2], the result was inactive. Further, the Inhibition activity result in the data set on Canavalia ensiformis is “inactive”.

Consider `CCCCC/C=C\C/C=C\CCCCCCCCOC[C@H]1NC[C@H](O)[C@@H]1O`, for which the result in the data set with SK-BR-3 [1] and in the data set with SK-BR-3 [2] was Active. Further, the Inhibition activity result in the data set with Canavalia ensiformis is “inactive”.

For the molecule `C=CCCCOC[C@H]1NC[C@H](O)[C@@H]1O`, the Inhibition activity result in the data set on Canavalia ensiformis was “inactive”.

Take `CCCCCCCCCCCCCCCCCCOC[C@H]1NC[C@H](O)[C@@H]1O`: the result in the data set with SK-BR-3 [1] and in the data set with SK-BR-3 [2] was Active. In the data set on Canavalia ensiformis, the Inhibition activity entry is “inactive”.

On to `CCCCCCCC/C=C\CCCCCCCCOC[C@H]1NC[C@H](O)[C@@H]1O`, for which the Activity result was “tde” with Jurkat [5]; 100% with Jurkat [3]; 60% in the data set with Jurkat [7]; 40% with Jurkat [8]; 60% in [9]; 40% in [10]. Further, the Activity in data set [11] is listed as 20%; in data set [17], “Non-toxic”. Moreover, the IC50 in the data set with SK-BR-3 [1] (SK-BR-3, 72 h) turned out to be 2 µM; in the data set on Jurkat [4] it was 8 µM. Moreover, the outcome in the data set with SK-BR-3 [6], in the data set on SK-BR-3 [12], in the data set with SK-BR-3 [13], in the data set with SK-BR-3 [14], in the data set on SK-BR-3 [15] and in the data set with SK-BR-3 [16] was Active.

For the molecule `CCCCCOC[C@H]1NC[C@H](O)[C@@H]1O`, the Inhibition activity result in the data set with Canavalia ensiformis was “inactive”.

For `CCCCCCCCCCCCCCOC[C@H]1NC[C@H](O)[C@@H]1O`, in the data set on Canavalia ensiformis, the Inhibition activity entry is “inactive”.

Regarding `CC/C=C\C/C=C\C/C=C\CCCCCCCCOC[C@H]1NC[C@H](O)[C@@H]1O`, the result with SK-BR-3 [1] and in the data set on SK-BR-3 [2] was Active. The Inhibition activity result with Canavalia ensiformis is “inactive”.

On to `CCCCCC/C=C\CCCCCCCCOC[C@H]1NC[C@H](O)[C@@H]1O`, for which the result in the data set with SK-BR-3 [1] and in the data set with SK-BR-3 [2] was Active. The Inhibition activity entry in the data set with Canavalia ensiformis is “inactive”.

Take `O[C@H]1[C@@H](O)CN[C@@H]1COCc1ccc(-c2ccccc2)cc1`: the result in the data set with SK-BR-3 [2] and in the data set with Jurkat [18] was Active. For the same molecule, in the data set with Canavalia ensiformis, the Inhibition activity result is “Active”.
